The record followed here is ChEMBL document CHEMBL2407032, “Structural modification of pantothenamides counteracts degradation by pantetheinase and improves antiplasmodial activity” (ACS Med Chem Lett, 2013).

The nature of data set [1]: Selectivity index, ratio of IC50 for human Jurkat cells to IC50 for intraerythrocytic Plasmodium falciparum 3D7 infected in human erythrocytes in fresh RPMI-1640 culture medium. The class given is toxicity, cell-based. The following applies: read-out: Ratio IC50.
Data set [2] deals with Plasmodium falciparum. Put plainly: Antiplasmodial activity against intraerythrocytic Plasmodium falciparum 3D7 infected in human erythrocytes in heat treated RPMI-1640 culture medium assessed as parasite growth inhibition after 96 hrs by microscopic analysis. The following applies: 3D7, 96 h. The class given is functional, organism-based. An outline of the steps:
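3D7 ring-stage-initiated cultures in erythrocytes, grown 96 h in aged Albumax-complete RPMI. The medium was heat-treated for a prolonged time to reduce pantetheinase activity and held 1 μM pantothenic acid. IC50 from concentration-response. Mean ± SEM (or range/2) of at least two independent experiments, each in triplicate.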

The test system of the next data set is Jurkat. Put plainly: Cytotoxicity against human Jurkat cells after 96 hrs by SYBR green assay in presence of pantothenic acid. The class given is cell-based. An outline of the steps: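 Human leukemic T-cell line grown 96 h in medium with 1 μM pantothenic acid. IC50 from concentration-response profiles. Means ± SEM of three independent experiments performed in triplicate.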

The test system of data set [3] is Plasmodium falciparum. Put plainly: Antiplasmodial activity against intraerythrocytic Plasmodium falciparum 3D7 infected in human erythrocytes in fresh RPMI-1640 culture medium assessed as parasite growth inhibition after 96 hrs by microscopic analysis. It is filed as functional, organism-based. The following applies: 3D7, 96 h. An outline of the steps:
(§1)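 3D7 parasites in erythrocytes, started mostly at ring stage, grown 96 h in freshly prepared Albumax-complete RPMI (pantetheinase active) with 1 μM pantothenic acid. IC50 from concentration-response. Mean ± SEM (or range/2) of at least two independent experiments, each in triplicate.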

Another data set deals with pantetheinase. The experiment in a line: Drug metabolism of the compound assessed as compound hydrolysis at 200 uM after 10 mins by fluorescence assay in presence of recombinant human pantetheinase. The class given is physicochemical. The following applies: read-out: Drug metabolism.
Data set [4] relates to Plasmodium falciparum. Put plainly: Antiplasmodial activity against intraerythrocytic Plasmodium falciparum 3D7 infected in human erythrocytes in fresh RPMI-1640 culture medium assessed as parasite growth inhibition after 96 hrs by microscopic analysis in presence of pantetheinase. The class given is functional, organism-based. The following applies: 3D7, 96 h. An outline of the steps: as §1

Broadly, the IC50 is the point on the concentration scale where inhibition reaches its midpoint. `CCSCCNC(=O)CCCNC(=O)[C@H](O)C(C)(C)CO`: the selectivity ratio in data set [1] was more than 100. The IC50 with Plasmodium falciparum [2] was 1.9 µM; in the data set on Jurkat it was more than 200 µM; in the data set with Plasmodium falciparum [3], 2 µM; in the data set on Plasmodium falciparum [4] it was 169 µM. For the same compound, in the data set with pantetheinase, the metabolised at 10 min, 200 µM came out at 5%.
`CCCCCCNC(=O)CNC(=O)[C@H](O)C(C)(C)CO`: the selectivity ratio in data set [1] stood at 27. Also, the half-inhibitory concentration (IC50) in the data set on Plasmodium falciparum [2] turned out to be 7.9 µM; in the data set on Jurkat it was 126 µM; in the data set with Plasmodium falciparum [3] it was 4.7 µM; with Plasmodium falciparum [4] it was 104 µM. Moreover, the metabolised at 10 min, 200 µM with pantetheinase is 5%.
Take `CC(C)(CO)[C@@H](O)C(=O)NCCCC(=O)NCC1CCCCC1`: the selectivity ratio in data set [1] came to 54. Moreover, the IC50 is 3.3 µM with Plasmodium falciparum [2], 113 µM in the data set on Jurkat, 2.1 µM with Plasmodium falciparum [3] and more than 200 µM with Plasmodium falciparum [4]. The metabolised at 10 min, 200 µM in the data set on pantetheinase was found to be 5%.
For `CC(C)(CO)[C@@H](O)C(=O)NCCCC(=O)NCCc1ccccc1`, in data set [1], the selectivity ratio is 47. In addition, the figures for the IC50 in the data set on Jurkat, in the data set on Plasmodium falciparum [3] and in the data set on Plasmodium falciparum [4] were 99 µM, 2.1 µM and 139 µM, respectively. In the data set on pantetheinase, the metabolised at 10 min, 200 µM amounted to 5%.
`CCCCCNC(=O)CCCNC(=O)[C@H](O)C(C)(C)CO`: in data set [1], the selectivity ratio was determined as 49. Besides, the IC50 with Plasmodium falciparum [2] came to 2.2 µM; in the data set with Jurkat, 192 µM; in the data set with Plasmodium falciparum [3] it was 3.9 µM; in the data set with Plasmodium falciparum [4], 195 µM. In addition, in the data set on pantetheinase, the metabolised at 10 min, 200 µM is 5%.
